ChEMBL document CHEMBL4308910, “Metronidazole aryloxy, carboxy and azole derivatives: Synthesis, anti-tumor activity, QSAR, molecular docking and dynamics studies” (Bioorg Med Chem, 2019)
In brackets after ≈: the same amount, converted by molar mass.

Columns and labels:
HT-29 = assay: Cytotoxicity against human HT-29 cells after 24 hrs by MTT assay; assay type: functional, cell-based; settings: HT-29, 24 h
Summary of the method: (§1)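 Cells were grown in DMEM with 10% FBS and penicillin/streptomycin at 37 °C under 5% CO2. Seeding was 1×10^4 cells/well for A549 and MCF-7, or 1.2×10^4 cells/well for HT-29, followed by 24 h attachment. Compounds came from DMSO stocks diluted in serum-free DMEM, 0.1–1000 µg/mL, DMSO <0.5%, triplicate wells, 24 h. MTT (5 mg/mL stock in PBS) 3–4 h at 37 °C in dark; DMSO-solubilised A570. IC50 from 3 runs, mean ± S.E.M.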

A549 [1] = assay: Cytotoxicity against human A549 cells after 24 hrs by MTT assay; assay type: functional, cell-based; settings: A549, 24 h; summary of the method: as §1
MCF7 = assay: Cytotoxicity against human MCF7 cells after 24 hrs by MTT assay; assay type: functional, cell-based; settings: MCF7, 24 h; summary of the method: as §1
A549 [2] = assay: Induction of apoptosis in human A549 cells assessed as necrotic cells at 90 ug/mL after 16 hrs by propidium iodide/Annexin V/7-AAD staining-based flow cytometric analysis (reference value: 0.41%); assay type: functional
A549 [3] = assay: Induction of apoptosis in human A549 cells assessed as early apoptotic cells at 90 ug/mL after 16 hrs by propidium iodide/Annexin V/7-AAD staining-based flow cytometric analysis (reference value: 0.01%); assay type: functional
A549 [4] = assay: Induction of apoptosis in human A549 cells assessed as late apoptotic cells at 90 ug/mL after 16 hrs by propidium iodide/Annexin V/7-AAD staining-based flow cytometric analysis (reference value: 0.21%); assay type: functional
A549 [5] = assay: Induction of apoptosis in human A549 cells assessed as viable cells at 90 ug/mL after 16 hrs by propidium iodide/Annexin V/7-AAD staining-based flow cytometric analysis (reference value: 99.37%); assay type: functional; settings: A549, 16 h, read-out: Activity

Row | SMILES | IC50 (HT-29) | IC50 (A549 [1]) | IC50 (MCF7) | Activity (A549 [2]) | Activity (A549 [3]) | Activity (A549 [4]) | viability at 90 µg/mL (A549 [5])
1 | Cc1ncc([N+](=O)[O-])n1CCn1cnc2ccccc21 | 148 µg/mL (≈ 546 µM) | 219 µg/mL (≈ 809 µM) | 103 µg/mL (≈ 380 µM) | – | – | – | –
2 | Cc1ncc([N+](=O)[O-])n1CCn1ccnc1 | 115 µg/mL (≈ 518 µM) | 240 µg/mL (≈ 1080 µM) | 462 µg/mL (≈ 2090 µM) | – | – | – | –
3 | Cc1ncc([N+](=O)[O-])n1CCCl | 311 µg/mL (≈ 1640 µM) | 300 µg/mL (≈ 1580 µM) | 480 µg/mL (≈ 2530 µM) | – | – | – | –
4 | Cc1ncc([N+](=O)[O-])n1CCOC(=O)c1ccc(Br)cc1 | 277 µg/mL (≈ 783 µM) | 194 µg/mL (≈ 548 µM) | 271 µg/mL (≈ 766 µM) | – | – | – | –
5 | Cc1ncc([N+](=O)[O-])n1CCOC(=O)c1ccccc1Cl | 279 µg/mL (≈ 902 µM) | 255 µg/mL (≈ 823 µM) | 380 µg/mL (≈ 1230 µM) | – | – | – | –
6 | Cc1ccc(C(=O)OCCn2c([N+](=O)[O-])cnc2C)cc1 | 359 µg/mL (≈ 1240 µM) | 184 µg/mL (≈ 636 µM) | 256 µg/mL (≈ 884 µM) | – | – | – | –
7 | Cc1ncc([N+](=O)[O-])n1CCOc1ccc(Cl)c(Cl)c1 | 109 µg/mL (≈ 344 µM) | 77.9 µg/mL (≈ 246 µM) | 69.6 µg/mL (≈ 220 µM) | 26.27% | 5.73% | 61.15% | 6.85%
8 | Cc1ncc([N+](=O)[O-])n1CCOc1ccccc1Cl | 552 µg/mL (≈ 1960 µM) | 574 µg/mL (≈ 2040 µM) | 378 µg/mL (≈ 1340 µM) | – | – | – | –
9 | Cc1cc(OCCn2c([N+](=O)[O-])cnc2C)ccc1Cl | 159 µg/mL (≈ 537 µM) | 150 µg/mL (≈ 506 µM) | 188 µg/mL (≈ 635 µM) | – | – | – | –
10 | Cc1ncc([N+](=O)[O-])n1CCOC(=O)c1ccccc1F | 146 µg/mL (≈ 497 µM) | 170 µg/mL (≈ 578 µM) | 262 µg/mL (≈ 895 µM) | – | – | – | –
11 | Cc1ncc([N+](=O)[O-])n1CCOc1ccc(F)cc1 | 102 µg/mL (≈ 386 µM) | 129 µg/mL (≈ 487 µM) | 85.8 µg/mL (≈ 324 µM) | – | – | – | –
12 | Cc1ncc([N+](=O)[O-])n1CCOc1ccc(F)c(Cl)c1 | 199 µg/mL (≈ 664 µM) | 122 µg/mL (≈ 407 µM) | 110 µg/mL (≈ 367 µM) | – | – | – | –
13 | Cc1ncc([N+](=O)[O-])n1CCOc1ccc([N+](=O)[O-])cc1 | 116 µg/mL (≈ 396 µM) | 110 µg/mL (≈ 378 µM) | 127 µg/mL (≈ 433 µM) | – | – | – | –
14 | COc1ccccc1C(=O)OCCn1c([N+](=O)[O-])cnc1C | 283 µg/mL (≈ 926 µM) | 289 µg/mL (≈ 947 µM) | 447 µg/mL (≈ 1460 µM) | – | – | – | –
15 | Cc1ncc([N+](=O)[O-])n1CCOc1ccccc1[N+](=O)[O-] | 581 µg/mL (≈ 1990 µM) | 573 µg/mL (≈ 1960 µM) | 583 µg/mL (≈ 1990 µM) | – | – | – | –
16 | COc1cccc(C(=O)OCCn2c([N+](=O)[O-])cnc2C)c1 | 293 µg/mL (≈ 960 µM) | 281 µg/mL (≈ 921 µM) | 428 µg/mL (≈ 1400 µM) | – | – | – | –
17 | Cc1ncc([N+](=O)[O-])n1CCOC(=O)c1ccco1 | 287 µg/mL (≈ 1080 µM) | 167 µg/mL (≈ 631 µM) | 207 µg/mL (≈ 779 µM) | – | – | – | –
18 | Cc1ncc([N+](=O)[O-])n1CCOc1ccc(C#N)cc1 | 76.8 µg/mL (≈ 282 µM) | 79.8 µg/mL (≈ 293 µM) | 83.2 µg/mL (≈ 306 µM) | 9.96% | 11.72% | 21.24% | 57.1%
19 | Cc1ncc([N+](=O)[O-])n1CCOc1cccc([N+](=O)[O-])c1 | 112 µg/mL (≈ 383 µM) | 108 µg/mL (≈ 371 µM) | 71.7 µg/mL (≈ 245 µM) | – | – | – | –
20 | Cc1ncc([N+](=O)[O-])n1CCOc1ccccc1 | 134 µg/mL (≈ 543 µM) | 107 µg/mL (≈ 435 µM) | 106 µg/mL (≈ 430 µM) | – | – | – | –
21 | Cc1ncc([N+](=O)[O-])n1CCn1nnc2ccccc21 | 538 µg/mL (≈ 1980 µM) | 701 µg/mL (≈ 2580 µM) | 384 µg/mL (≈ 1410 µM) | – | – | – | –
22 | Cc1nccn1CCn1c([N+](=O)[O-])cnc1C | 142 µg/mL (≈ 604 µM) | 195 µg/mL (≈ 831 µM) | 157 µg/mL (≈ 668 µM) | – | – | – | –
23 | Cc1ncc([N+](=O)[O-])n1CCOc1ccc2ccccc2c1 | 94.8 µg/mL (≈ 319 µM) | 96.1 µg/mL (≈ 323 µM) | 64.9 µg/mL (≈ 218 µM) | 12.96% | 10.13% | 29.33% | 47.6%
24 | Cc1cc(OCCn2c([N+](=O)[O-])cnc2C)ccc1F | 140 µg/mL (≈ 503 µM) | 226 µg/mL (≈ 808 µM) | 116 µg/mL (≈ 415 µM) | – | – | – | –
25 | Cc1ccc(S(=O)(=O)OCCn2c([N+](=O)[O-])cnc2C)cc1 | 328 µg/mL (≈ 1010 µM) | 196 µg/mL (≈ 603 µM) | 160 µg/mL (≈ 491 µM) | – | – | – | –
26 | CN(Cc1cnc2nc(N)nc(N)c2n1)c1ccc(C(=O)N[C@@H](CCC(=O)O)C(=O)O)cc1 [METHOTREXATE] | 47.8 µg/mL (≈ 105 µM) | 39.3 µg/mL (≈ 86.5 µM) | 31.5 µg/mL (≈ 69.3 µM) | – | – | – | –
27 | Cc1ncc([N+](=O)[O-])n1CCOC(=O)c1ccccc1 [METRONIDAZOLE BENZOATE] | 288 µg/mL (≈ 1050 µM) | 281 µg/mL (≈ 1020 µM) | 245 µg/mL (≈ 889 µM) | – | – | – | –
28 | Cc1ncc([N+](=O)[O-])n1CCO [METRONIDAZOLE] | 278 µg/mL (≈ 1620 µM) | 224 µg/mL (≈ 1310 µM) | 348 µg/mL (≈ 2030 µM) | – | – | – | –
